UBC13 polyUb = blocks human UBC13 polyubiquitin chain formation; P61088; TR-FRET; inhibition, % at 20 µM; actives 0.47% (n = 330,000); AID 485273; in the data active = inhibition above about 45%, passing the limit was not always enough; inconclusive = no clear call, values can overlap the other calls
Target sequence (P61088 whole entry, looked up): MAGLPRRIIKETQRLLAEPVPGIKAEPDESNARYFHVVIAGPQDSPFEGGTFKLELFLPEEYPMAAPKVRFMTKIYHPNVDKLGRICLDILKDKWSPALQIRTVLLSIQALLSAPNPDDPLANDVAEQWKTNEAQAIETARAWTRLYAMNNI
PP1 inh = counter-screen for PP5 inhibitors: inhibitors of human PP1-alpha | P62136 | purified PP1alpha, OMFP fluorescence | inhibition, % at 6.7 µM | actives 0.9% (n = 320,000) | AID 2235;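 active = inhibition above the mean inhibition of all tested compounds plus 3 SD, computed separately for each screening campaign, cut at about 15% in these data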
PREPL inhibitor = inhibitors of human prolyl oligopeptidase-like enzyme PREPL. Q4J6C6. recombinant PREPL, fluorescence polarization activity-based probe. inhibition, % at 5.96 µM. actives 0.68% (n = 320,000); in the data active = inhibition above about 43%;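 note: 0% = enzyme with DMSO and 100% = wells lacking enzyme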
UCH37 DUB inh = human UCH37 deubiquitinating enzyme inhibition | Q9Y5K5 | purified proteasome/UCH37, Ub-AMC cleavage fluorescence | inhibition, % (concentration not given with the values) | actives 0.33% (n = 330,000) | AID 588478;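 active = mean inhibition over replicate wells above about 20%, limit read from the data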;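 note: 0% = compound-free wells with enzyme and 100% = wells lacking proteasome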
Target sequence (Q9Y5K5 whole entry, looked up): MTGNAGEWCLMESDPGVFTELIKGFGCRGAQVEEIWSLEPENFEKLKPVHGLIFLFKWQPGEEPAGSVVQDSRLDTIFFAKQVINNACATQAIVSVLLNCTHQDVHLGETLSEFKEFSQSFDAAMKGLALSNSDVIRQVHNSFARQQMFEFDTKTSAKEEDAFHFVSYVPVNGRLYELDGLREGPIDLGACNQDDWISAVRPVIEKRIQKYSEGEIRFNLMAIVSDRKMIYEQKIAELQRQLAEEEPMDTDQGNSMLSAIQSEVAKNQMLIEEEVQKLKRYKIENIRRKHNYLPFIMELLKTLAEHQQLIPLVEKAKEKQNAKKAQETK
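Reagent: Ub-AMC substrate; assay system: Proteasome-associated human UCH37 deubiquitinase; controls: no-proteasome and no-compound wells; read-out: % inhibition of Ub-AMC cleavage fluorescence; timing: 30 min preincubation with enzyme, 25 min cleavage at room temperature; signal: AMC fluorescence from Ub-AMC cleavage, excitation 355 nm, emission 460 nm; buffer or medium: Tris-HCl pH 7.4 plus ovalbumin, ATP-MgCl2, DTT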
PP5 primary = blocks human protein phosphatase 5 activity; P53041; inhibition, % at 6.7 µM; actives 0.18% (n = 320,000); purified PP5c, OMFP substrate fluorescence;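 active = inhibition above the campaign's mean inhibition across all tested compounds plus 3 SD, cut at about 9.5% in these data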;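 note: 0% = DMSO only and 100% = 100 µM cantharidin control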
CTSL1 counter = blocks F. hepatica cathepsin L1 in PFM18AAP counter-screen; recombinant F. hepatica cathepsin L1, Z-Leu-Arg-MCA fluorescence; inhibition, % at 5.96 µM; actives 0.49% (n = 300,000); AID 1906;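 active = inhibition above the mean of all tested compounds plus 3 SD, set per screening campaign, cut at about 17% in these data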;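 note: 0% = plate median of test compound wells and 100% = 1 µM Z-Phe-Ala-diazomethylketone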
Casp3 UBC13 ctr = caspase-3 inhibition (UBC13 counter-screen) | shares compounds with UBC13 polyUb | Recombinant caspase-3, Caspase-Glo 3/7 luminescence, 60 min | inhibition, % at 20 µM | actives 4% (n = 1,400);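 active = mean inhibition across replicates above about 26%, limit read from the data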;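 note: plate controls were DMSO with caspase-3 for no effect and DMSO wells lacking enzyme for full effect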
UBC13 confirm = confirmation of human UBC13 polyubiquitin inhibitors. shares compounds with UBC13 polyUb. UBC13 polyubiquitination, TR-FRET, biochemical. inhibition, % at 10 µM. actives 68% (n = 1,400); in the data active = inhibition above about 45%; inconclusive = no clear call, values can overlap the other calls
The depositor's hits bear a star; ? = inconclusive; / = no result given. Shown are actives, neighbours in structure and some others; about 2.3% of the full set was active somewhere.

SMILES	UBC13 polyUb	PP1 inh	PREPL inhibitor	UCH37 DUB inh	PP5 primary	CTSL1 counter	Casp3 UBC13 ctr	UBC13 confirm
CC(=NNc1ccc(F)cc1F)c1ccc(Br)s1	/	/	/	3	/	/	/	/
COc1ccc(C(=O)Nn2c(C)nc3ccccc3c2=O)cc1	82*	1	3	1	0	-5	-8	84*
Cc1cc(-c2ccc(C=Nn3cnnc3)o2)c([N+](=O)[O-])cc1C	/	/	/	9	/	/	/	/
CC[C@H](C)[C@@H](C(=O)NCCCCCCCCCCC(=O)N1CCNCC1)n1cc(CCCCN=C(N)N)nn1	49*	-1	9	5	0	-4	2	24
CC(C)(c1ccccc1)c1ccc(OCC(O)CNC2CCN(Cc3ccccc3)CC2)cc1 (stereo not drawn)	63*	16*	6	/	1	-1	-1	70*
CC(=O)Nc1ccccc1OCC(=O)c1cc(C)n(Cc2cccs2)c1C	2	3	-17	3	-1	3	/	/
COc1cc(C2C(C#N)=C(N)Oc3n[nH]c(-c4cccs4)c32)cc(OC)c1O (stereo not drawn)	84*	0	0	2	3	-3	0	88*
CN1CCN(c2cc(-c3cc(O)c4ncccc4c3)ccn2)CC1	100*	4	12	5	0	/	14	102*
CCOC(=O)c1sc2nc(C3CC3)cc(-c3ccc(OC)cc3)c2c1N	48*	-4	19	-60	-1	10	-3	?
COC(=O)C1=C(C)N(Cc2ccccc2)C(=NCC(C)C)N[C@H]1c1cccc(C(F)(F)F)c1	72*	/	27	2	/	/	3	74*
CN(C)c1ccc(/C=C(\C#N)C(=O)NCc2ccco2)cc1	-22	6	3	3	3	3	/	/
CCCn1c(=O)c(C(=O)OCC)c(O)c2cc(Br)ccc21	6	4	-9	4	4	-1	/	/
Cc1ccccc1OCCn1cc(C(=S)N2CCCC2)c2ccccc21	10	15	42	5	4	6	/	/
CCCOc1ccc(C(=O)Nn2c(C)nc3ccccc3c2=O)cc1	96*	-5	5	1	0	-1	-2	108*
Nc1nonc1-n1nnc(C(=O)NN=Cc2ccccc2F)c1-c1cccs1	/	/	/	2	/	/	/	/
CCOc1ccc(-c2nc(S(=O)(=O)c3ccccc3)c(NC)o2)cc1	47*	4	5	-42	1	-1	0	33
O=[N+]([O-])c1c(-c2cn[nH]c2)n[nH]c1-c1cn[nH]c1	56*	-4	1	6	1	8	4	53*
OCCNc1nc(Nc2cc(Cl)ccc2OC2CCCC2)nc(N2CCCC2)n1	52*	1	5	2	6	-1	2	37
S=c1nc[nH]c2c1[nH]c1ccccc12	82*	1	4	11	-1	1	4	103*
O=C1CC(c2ccccc2)CC(=NCCO)/C1=C(/O)CCCN1C(=O)c2ccccc2C1=O (stereo not drawn)	/	/	/	0	/	/	/	/
O=C(CCCCCN1C(=O)c2cccc3cccc(c23)C1=O)NC1CCS(=O)(=O)C1 (stereo not drawn)	83*	-3	32	-89	-2	6	-2	98*
CCOC(=O)c1c(-c2ccccc2)oc2ccc(OCC(O)CNCCN(C)C)cc12 (stereo not drawn)	53*	-8	-11	-335	2	-2	0	56*
COCCCNC(=O)c1cn(CC(C)C)c(=O)c2c1c1ccccc1n2C	30	-5	-8	-62	1	-1	/	/
CCOc1cc(N2CCOCC2)c(OCC)cc1NC(=O)COC(=O)c1ccccc1OC(F)F	-6	/	/	0	/	/	/	/
COc1cccc2sc3ccc(C#CC4(O)CCCCC4)cc3c(=O)c12	53*	5	-21	3	2	-3	91*	?
SMILES	UBC13 polyUb	PP1 inh	PREPL inhibitor	UCH37 DUB inh	PP5 primary	CTSL1 counter	Casp3 UBC13 ctr	UBC13 confirm
O=C1C2C3C=CC(C4CC34)C2C(=O)N1CCCCN1CCN(c2ccc(F)cc2)CC1 (stereo not drawn)	54*	0	18	5	-1	3	-1	4
NNC(=O)c1ccc(CN2C(=O)c3cccc4cccc2c34)cc1	96*	9	-5	-23	3	2	2	108*
CC(=NO)c1ccccn1	/	/	/	1	/	/	/	/
CC(CCc1ccccc1)=NNC(=O)C(=O)NCc1ccccc1	/	/	/	8	/	/	/	/
CCCCN(CC)CCCNC(=O)c1cc2c(=O)n(C)c3ccccc3c2n1C	49*	1	-43	-2	-1	4	-4	36
Cc1cccc(NC(=O)c2ccc(S(=O)(=O)N3CCOCC3)cc2)c1C	1	0	9	-2	-3	2	/	/
O=C(NN=Cc1c(Cl)cccc1Cl)c1ccc(-n2cnnn2)cc1	/	/	/	-2	/	/	/	/
O=C1c2cc(Cl)ccc2OC2(CCNCC2)C12CC(c1ccc(Cl)cc1)=NO2 (stereo not drawn)	48*	7	-34	0	1	5	3	41
Cc1ccc(OCC(=O)NN=C2CC(=O)CC(C)(C)C2)c(Br)c1	/	/	/	3	/	/	/	/
Cc1nnc(NN=Cc2ccc(Br)cc2)n1N	/	/	/	4	/	/	/	/
C#CCOCCOCCOCCNc1nc(N2CCN(C(=O)[C@H](CCCCN)n3cc([C@@H](N)[C@H](C)CC)nn3)CC2)nc(N2CCN(C(=O)[C@H](CCC(=O)O)n3cc([C@@H](N)CCCCN)nn3)CC2)n1	101*	/	19	3	/	/	-2	109*
O=c1c2cc(N3CCOCC3)ccc2[nH]c(=S)n1Cc1ccccc1Cl	45*	4	-5	-161	1	4	-4	?
CC(C)=CCc1c(O)cc(O)c2c(=O)c(O[C@@H]3O[C@@H](C)[C@H](O)[C@@H](O)[C@H]3O)c(-c3ccc(O)cc3)oc12	86*	-7	15	4	0	-3	-4	78*
O=C1c2cc(Cl)ccc2OC2(CCNCC2)C12CC(c1ccccc1)=NO2 (stereo not drawn)	42	4	-13	2	2	4	/	/
CSc1ccc(C=NNC(=O)CNc2cccc3ccccc23)cc1	/	/	/	-7	/	/	/	/
COC(=O)NN=Cc1ccccc1OCc1ccccc1	/	/	/	3	/	/	/	/
CC1=NOC(=O)/C1=C\c1ccc(-c2ccc(Br)cc2)o1	/	/	/	4	/	/	/	/
O=C(NN=Cc1ccncc1)c1nn(Cc2ccccc2)c(=O)c2ccccc12	/	/	/	2	/	/	/	/
O=C1NC2(CCCCCC2)N=C1c1ccc(Br)cc1	49*	2	-9	1	1	-1	-3	?
O=C1NC2(CCCC2)N=C1c1ccc(F)cc1	-18	9	2	-1	2	0	/	/

Source: PubChem BioAssay (several laboratories)
